From BindingDB's records for doi:10.1021/np300893n (The University of Mississippi, 2013)

Target: Myc proto-oncogene protein (Homo sapiens, UniProt P01106)
Assay: Inhibition of Myc signaling pathway in human HeLa cells assessed as inhibition of PMA induced luciferase treated 30 mins before induction
In short: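 Reporter assay in cells transfected with pathway luciferase plasmids. Cells plated at 0.015 × 10⁶ per well in 10% FBS, switched after 24 h to DMEM with 1% FBS, then transfected. 24 h after transfection, compound (final 40, 60, 80 or 100 μM) was added, followed 30 min later by inducer (IL-6, TGF-β, wnt3a or PMA). Luciferase was read 4 or 6 h after induction (6 h for Notch, Wnt, Hedgehog). Value is the IC50 or the lowest concentration giving maximal 50–60% inhibition; two independent experiments.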

Myc proto-oncogene protein, sequence (P01106 16-454): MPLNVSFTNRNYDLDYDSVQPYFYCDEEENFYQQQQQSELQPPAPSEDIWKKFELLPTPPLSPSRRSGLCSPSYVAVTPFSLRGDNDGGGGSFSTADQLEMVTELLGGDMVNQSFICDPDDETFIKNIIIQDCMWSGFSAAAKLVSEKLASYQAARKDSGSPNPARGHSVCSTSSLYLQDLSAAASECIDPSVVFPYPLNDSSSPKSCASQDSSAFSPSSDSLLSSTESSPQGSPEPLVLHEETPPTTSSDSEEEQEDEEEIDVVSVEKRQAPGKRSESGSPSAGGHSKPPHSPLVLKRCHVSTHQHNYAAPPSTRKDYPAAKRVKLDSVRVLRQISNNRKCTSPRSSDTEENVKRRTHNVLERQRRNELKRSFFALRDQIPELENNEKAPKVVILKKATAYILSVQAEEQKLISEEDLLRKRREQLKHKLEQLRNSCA

`COc1cc(/C=C\c2ccc(OC)c(OC)c2)cc(OC)c1` [(Z)-3,4,3'',5''-Tetramethoxystilbene] showed an IC50 of 60 µM.
